The record followed here is ChEMBL document CHEMBL1147807, “Identification of 2-acylaminothiophene-3-carboxamides as potent inhibitors of FLT3” (Bioorg Med Chem Lett, 2006).

For assay [1], the target named is T1, Serine/threonine-protein kinase D2 (Homo sapiens) (UniProt Q9BZL6).
T1 sequence (whole entry): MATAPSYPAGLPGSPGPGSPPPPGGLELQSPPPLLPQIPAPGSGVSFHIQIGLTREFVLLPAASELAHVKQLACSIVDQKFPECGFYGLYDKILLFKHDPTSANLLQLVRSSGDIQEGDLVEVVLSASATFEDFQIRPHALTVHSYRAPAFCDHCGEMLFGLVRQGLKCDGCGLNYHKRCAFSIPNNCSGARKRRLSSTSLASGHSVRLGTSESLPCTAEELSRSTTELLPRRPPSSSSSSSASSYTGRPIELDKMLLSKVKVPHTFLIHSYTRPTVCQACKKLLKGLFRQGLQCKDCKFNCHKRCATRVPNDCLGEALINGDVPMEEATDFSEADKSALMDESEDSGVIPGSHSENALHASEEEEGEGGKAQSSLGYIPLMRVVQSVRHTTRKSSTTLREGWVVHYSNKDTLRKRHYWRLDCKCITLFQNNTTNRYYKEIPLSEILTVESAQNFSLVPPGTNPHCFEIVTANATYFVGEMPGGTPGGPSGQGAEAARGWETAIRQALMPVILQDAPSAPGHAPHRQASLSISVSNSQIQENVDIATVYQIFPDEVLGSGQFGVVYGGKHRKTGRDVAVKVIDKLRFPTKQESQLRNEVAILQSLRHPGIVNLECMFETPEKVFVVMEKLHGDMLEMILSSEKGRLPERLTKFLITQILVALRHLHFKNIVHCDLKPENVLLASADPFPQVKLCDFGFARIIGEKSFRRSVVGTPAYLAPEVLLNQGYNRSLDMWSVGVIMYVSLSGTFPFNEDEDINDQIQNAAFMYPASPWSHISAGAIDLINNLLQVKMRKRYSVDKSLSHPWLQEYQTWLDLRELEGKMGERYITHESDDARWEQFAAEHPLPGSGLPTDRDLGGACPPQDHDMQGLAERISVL
Nature of the assay: Inhibition of human PKD2 at 3 uM in presence of 10 uM ATP. Summed up:
(§1)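 Selectivity panel run at a single compound concentration of 3 µM with 10 µM ATP. Read-out is % inhibition of each kinase. Values are averages of duplicate experiments.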

Assay [2] deals with T2, Serine/threonine-protein kinase D1 (Homo sapiens) (UniProt Q15139).
T2 sequence (whole entry): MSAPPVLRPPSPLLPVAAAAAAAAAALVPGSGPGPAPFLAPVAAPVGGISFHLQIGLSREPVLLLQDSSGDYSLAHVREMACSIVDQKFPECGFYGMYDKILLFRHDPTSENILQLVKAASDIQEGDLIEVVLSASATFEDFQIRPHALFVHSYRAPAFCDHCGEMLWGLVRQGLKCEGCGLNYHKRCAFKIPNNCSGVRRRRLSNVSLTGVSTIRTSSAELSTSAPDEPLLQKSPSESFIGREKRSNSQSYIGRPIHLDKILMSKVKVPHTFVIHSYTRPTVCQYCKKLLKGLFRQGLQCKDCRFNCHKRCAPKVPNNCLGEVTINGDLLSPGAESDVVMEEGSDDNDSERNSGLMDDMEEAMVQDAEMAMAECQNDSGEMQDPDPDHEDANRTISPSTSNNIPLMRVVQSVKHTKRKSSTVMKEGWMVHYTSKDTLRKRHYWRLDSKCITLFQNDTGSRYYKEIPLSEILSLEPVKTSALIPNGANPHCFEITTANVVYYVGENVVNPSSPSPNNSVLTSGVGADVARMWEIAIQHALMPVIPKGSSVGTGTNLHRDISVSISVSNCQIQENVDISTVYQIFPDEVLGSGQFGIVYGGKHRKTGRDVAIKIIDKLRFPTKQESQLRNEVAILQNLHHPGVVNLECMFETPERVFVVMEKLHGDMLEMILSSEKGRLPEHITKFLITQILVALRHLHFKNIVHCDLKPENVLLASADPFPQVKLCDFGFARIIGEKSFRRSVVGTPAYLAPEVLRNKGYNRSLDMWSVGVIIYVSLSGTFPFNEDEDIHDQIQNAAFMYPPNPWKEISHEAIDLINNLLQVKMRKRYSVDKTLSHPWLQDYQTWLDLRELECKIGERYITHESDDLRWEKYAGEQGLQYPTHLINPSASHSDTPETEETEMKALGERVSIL
Description: Inhibition of human PKC mu at 3 uM in presence of 10 uM ATP. Summed up: as §1

Assay [3] concerns the target Tyrosine-protein kinase ABL2 (Homo sapiens) (UniProt P42684). Nature of the assay: Inhibition of human Arg kinase at 3 uM in presence of 10 uM ATP. The procedure, abridged: as §1
The target of assay [4] is Mitogen-activated protein kinase 10 (Homo sapiens) (UniProt P53779). Description: Inhibition of human JNK3 at 3 uM in presence of 10 uM ATP. The procedure, abridged: as §1
Assay [5] concerns the target Hepatocyte growth factor receptor (Homo sapiens) (UniProt P08581). Description: Inhibition of human Met at 3 uM in presence of 10 uM ATP. Summed up: as §1
Assay [6] concerns the target RAF proto-oncogene serine/threonine-protein kinase (Homo sapiens) (UniProt P04049). Nature of the assay: Inhibition of human c-RAF at 3 uM in presence of 10 uM ATP. Summed up:
as §1

Chain of Mitogen-activated protein kinase 10 (Homo sapiens) (P53779 whole entry): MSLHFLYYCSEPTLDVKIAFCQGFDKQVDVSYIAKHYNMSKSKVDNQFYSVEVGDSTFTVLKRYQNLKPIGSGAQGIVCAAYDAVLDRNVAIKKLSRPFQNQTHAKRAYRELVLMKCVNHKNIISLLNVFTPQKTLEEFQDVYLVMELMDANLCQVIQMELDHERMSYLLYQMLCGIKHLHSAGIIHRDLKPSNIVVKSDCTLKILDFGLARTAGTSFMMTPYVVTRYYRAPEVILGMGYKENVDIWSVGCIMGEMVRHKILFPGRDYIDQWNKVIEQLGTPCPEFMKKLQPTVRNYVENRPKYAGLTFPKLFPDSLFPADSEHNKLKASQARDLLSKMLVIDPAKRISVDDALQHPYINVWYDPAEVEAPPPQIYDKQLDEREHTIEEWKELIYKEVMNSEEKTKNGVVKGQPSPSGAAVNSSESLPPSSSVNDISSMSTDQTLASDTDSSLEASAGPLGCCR
Chain of RAF proto-oncogene serine/threonine-protein kinase (Homo sapiens) (P04049 whole entry): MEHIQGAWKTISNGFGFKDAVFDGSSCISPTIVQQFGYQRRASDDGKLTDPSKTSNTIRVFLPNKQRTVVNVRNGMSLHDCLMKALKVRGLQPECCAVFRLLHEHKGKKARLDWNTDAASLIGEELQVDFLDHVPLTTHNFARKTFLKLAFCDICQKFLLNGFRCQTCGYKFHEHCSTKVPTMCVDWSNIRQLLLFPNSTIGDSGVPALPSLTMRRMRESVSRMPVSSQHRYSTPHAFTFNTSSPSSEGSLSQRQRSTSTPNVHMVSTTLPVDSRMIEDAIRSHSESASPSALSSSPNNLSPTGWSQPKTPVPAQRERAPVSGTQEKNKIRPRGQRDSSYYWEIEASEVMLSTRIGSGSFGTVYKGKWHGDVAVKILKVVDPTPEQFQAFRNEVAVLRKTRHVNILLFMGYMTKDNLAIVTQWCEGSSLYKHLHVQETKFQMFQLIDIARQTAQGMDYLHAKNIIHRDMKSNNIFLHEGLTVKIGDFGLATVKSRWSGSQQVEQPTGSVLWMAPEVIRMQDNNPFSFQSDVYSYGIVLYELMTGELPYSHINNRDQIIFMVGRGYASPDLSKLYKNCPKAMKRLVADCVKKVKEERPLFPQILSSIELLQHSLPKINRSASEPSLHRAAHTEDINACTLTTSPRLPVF
Chain of Hepatocyte growth factor receptor (Homo sapiens) (P08581 whole entry): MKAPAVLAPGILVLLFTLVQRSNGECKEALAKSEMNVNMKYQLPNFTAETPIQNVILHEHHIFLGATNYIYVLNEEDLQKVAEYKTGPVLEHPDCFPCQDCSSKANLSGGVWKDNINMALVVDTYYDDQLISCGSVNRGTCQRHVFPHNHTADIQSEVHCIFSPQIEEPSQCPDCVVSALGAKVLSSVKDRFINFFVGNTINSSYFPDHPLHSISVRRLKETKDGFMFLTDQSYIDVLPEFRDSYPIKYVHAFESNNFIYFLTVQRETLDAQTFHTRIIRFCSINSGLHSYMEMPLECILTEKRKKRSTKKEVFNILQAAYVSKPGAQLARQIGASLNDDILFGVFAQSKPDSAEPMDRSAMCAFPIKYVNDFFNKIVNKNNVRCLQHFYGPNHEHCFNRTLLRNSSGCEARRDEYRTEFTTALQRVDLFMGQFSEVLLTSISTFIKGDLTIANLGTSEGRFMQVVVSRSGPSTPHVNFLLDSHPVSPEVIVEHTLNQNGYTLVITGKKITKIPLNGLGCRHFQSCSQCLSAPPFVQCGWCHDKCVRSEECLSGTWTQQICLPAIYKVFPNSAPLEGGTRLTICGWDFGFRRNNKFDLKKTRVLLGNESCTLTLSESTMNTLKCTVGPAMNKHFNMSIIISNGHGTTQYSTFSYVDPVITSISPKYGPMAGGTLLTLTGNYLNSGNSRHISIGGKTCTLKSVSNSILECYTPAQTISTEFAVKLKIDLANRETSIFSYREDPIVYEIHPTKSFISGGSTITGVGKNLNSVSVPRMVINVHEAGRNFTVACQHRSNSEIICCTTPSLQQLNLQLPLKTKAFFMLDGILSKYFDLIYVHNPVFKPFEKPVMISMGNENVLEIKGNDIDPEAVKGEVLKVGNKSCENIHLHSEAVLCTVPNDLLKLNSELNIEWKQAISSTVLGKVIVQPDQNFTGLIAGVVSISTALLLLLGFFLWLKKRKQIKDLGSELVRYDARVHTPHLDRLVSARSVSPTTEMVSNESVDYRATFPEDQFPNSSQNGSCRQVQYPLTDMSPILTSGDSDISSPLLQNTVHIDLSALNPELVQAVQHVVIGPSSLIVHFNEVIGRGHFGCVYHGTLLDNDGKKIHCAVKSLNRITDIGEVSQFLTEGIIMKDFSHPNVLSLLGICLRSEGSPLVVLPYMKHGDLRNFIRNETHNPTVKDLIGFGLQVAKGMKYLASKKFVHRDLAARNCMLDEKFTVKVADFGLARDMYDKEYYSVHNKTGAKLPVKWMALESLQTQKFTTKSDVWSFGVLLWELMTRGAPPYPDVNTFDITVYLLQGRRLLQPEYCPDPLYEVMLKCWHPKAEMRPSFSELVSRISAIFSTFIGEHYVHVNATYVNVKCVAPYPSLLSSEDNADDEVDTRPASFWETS
Chain of Tyrosine-protein kinase ABL2 (Homo sapiens) (P42684 whole entry): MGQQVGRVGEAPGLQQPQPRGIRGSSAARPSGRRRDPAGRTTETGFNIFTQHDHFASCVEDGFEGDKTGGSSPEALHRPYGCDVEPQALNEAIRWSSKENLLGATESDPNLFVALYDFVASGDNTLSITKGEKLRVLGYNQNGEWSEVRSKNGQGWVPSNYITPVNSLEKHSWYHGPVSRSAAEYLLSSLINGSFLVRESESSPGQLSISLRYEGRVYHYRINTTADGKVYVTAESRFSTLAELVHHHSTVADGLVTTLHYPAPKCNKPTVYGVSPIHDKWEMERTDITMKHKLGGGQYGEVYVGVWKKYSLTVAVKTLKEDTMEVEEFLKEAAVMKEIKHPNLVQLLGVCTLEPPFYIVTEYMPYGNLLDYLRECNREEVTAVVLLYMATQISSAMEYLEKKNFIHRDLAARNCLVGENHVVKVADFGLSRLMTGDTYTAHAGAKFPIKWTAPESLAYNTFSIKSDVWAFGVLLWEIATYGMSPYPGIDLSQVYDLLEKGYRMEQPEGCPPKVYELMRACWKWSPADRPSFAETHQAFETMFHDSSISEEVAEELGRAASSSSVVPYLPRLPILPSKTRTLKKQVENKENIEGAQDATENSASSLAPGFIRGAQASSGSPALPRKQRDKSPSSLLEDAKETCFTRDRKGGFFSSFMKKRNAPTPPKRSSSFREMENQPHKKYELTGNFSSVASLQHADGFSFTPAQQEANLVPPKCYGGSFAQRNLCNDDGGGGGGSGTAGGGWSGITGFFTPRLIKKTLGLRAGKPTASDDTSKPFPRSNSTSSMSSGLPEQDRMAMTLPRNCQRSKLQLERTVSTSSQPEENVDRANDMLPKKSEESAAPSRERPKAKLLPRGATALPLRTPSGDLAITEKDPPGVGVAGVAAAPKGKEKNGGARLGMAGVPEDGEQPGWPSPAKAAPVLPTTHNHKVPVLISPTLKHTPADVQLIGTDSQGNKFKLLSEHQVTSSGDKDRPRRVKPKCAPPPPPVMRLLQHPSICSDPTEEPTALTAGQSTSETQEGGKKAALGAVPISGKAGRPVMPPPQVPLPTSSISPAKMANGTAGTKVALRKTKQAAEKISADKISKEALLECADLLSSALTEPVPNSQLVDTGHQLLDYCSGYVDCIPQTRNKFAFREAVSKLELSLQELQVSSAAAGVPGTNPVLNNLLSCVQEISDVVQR

As for `COc1ccc(C(=O)Nc2sc3c(c2C(N)=O)CCCC3)cc1OC`, the inhibition in assay [1] is -7%; in assay [2], 3%; in assay [3], 49%; in assay [4], -6%; in assay [5], 13%; in assay [6] it was -1%.

The term inhibition denotes the change of the read-out against control, counted positive when it falls.
